The source of these data is ChEMBL document CHEMBL4033733, “Enterovirus inhibitory activity of C-8-tert-butyl substituted 4-aryl-6,7,8,9-tetrahydrobenzo[4,5]thieno[3,2-e][1,2,4]triazolo[4,3-a]pyrimidin-5(4H)-ones” (Bioorg Med Chem Lett, 2017).

Broadly, the EC50 is the midpoint of the concentration-response curve. Broadly, the CC50 is the concentration that lowers cell viability or growth by half.

Data set [1] deals with Coxsackievirus B1. The data set can be described thus: Antiviral activity against human coxsackievirus B1 infected in human HeLa cells assessed as reduction in virus-induced cytopathicity incubated for 3 days by MTT assay. Format: functional, cell-based. As to conditions: Enterovirus B, 72 h. Summed up:
(§1)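 HeLa cells infected with enterovirus (coxsackievirus B1 or B3); protection from virus-induced cytopathic effect measured. EC50 is the concentration restoring 50% viability of the infected cells. Pleconaril served as reference.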
On the technique in general: Protection from cytopathic effect is a common read-out in antiviral testing.

Data set [2] deals with rhinovirus A21. The data set can be described thus: Antiviral activity against human rhinovirus 21 infected in human H1HeLa cells assessed as reduction in virus-induced cytopathicity incubated for 3 days by MTT assay. It counts as functional, cell-based. As to conditions: Rhinovirus A, H1-HeLa, 72 h. Summed up:
(§2)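 H1 HeLa cells infected with rhinovirus (14, 21 or 71); EC50 is the concentration restoring 50% viability of the infected cells. Pleconaril served as reference.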

For data set [3], the system named is rhinovirus B14. In words: Antiviral activity against human rhinovirus 14 infected in human H1HeLa cells assessed as reduction in virus-induced cytopathicity incubated for 3 days by MTT assay. Format: functional, cell-based. As to conditions: Rhinovirus B, H1-HeLa, 72 h. Summed up:
as §2

The subject of data set [4] is Coxsackievirus B3. In words: Antiviral activity against human coxsackievirus B3 infected in human HeLa cells assessed as reduction in virus-induced cytopathicity incubated for 3 days by MTT assay. As to conditions: Enterovirus B, 72 h. It counts as functional, cell-based. In short, it runs like this: as §1
The nature of data set [5]: Cytotoxicity in human H1HeLa cells assessed as reduction in cell viability incubated for 3 days by MTT assay. Format: cell-based, H1-HeLa. In short, it runs like this:
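Uninfected H1 HeLa cells; CC50 is the concentration lowering cell viability by 50%.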

Data set [6] in a line: Cytotoxicity in human HeLa cells assessed as reduction in cell viability incubated for 3 days by MTT assay. Format: cell-based. Summed up: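 Uninfected HeLa cells; CC50 is the concentration lowering cell viability by 50%.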
For data set [7], the system named is Poliovirus 3. In words: Antiviral activity against human poliovirus 3 infected in human HeLa cells assessed as reduction in virus-induced cytopathicity incubated for 3 days by MTT assay. Format: functional, cell-based. As to conditions: Enterovirus C, 72 h. Summed up: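 Cytopathic-effect reduction assay in HeLa cells infected with coxsackievirus B1, B3 or poliovirus 3, with pleconaril as reference. EC50 is the concentration that improves viability of infected HeLa cells by 50%. CC50 is the concentration that reduces viability of uninfected HeLa cells by 50%. SI is CC50/EC50.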

The nature of data set [8]: Antiviral activity against human rhinovirus 71 infected in human H1HeLa cells assessed as reduction in virus-induced cytopathicity incubated for 3 days by MTT assay. The note with it: Rhinovirus A, H1-HeLa, 72 h. Format: functional, cell-based, Human rhinovirus A71. In short, it runs like this:
as §2

As to `Cc1nnc2n(-c3ccccc3)c(=O)c3c4c(sc3n12)CC(C(C)(C)C)CC4` (stereo not given), the concentration for a half-maximal effect (EC50) in data set [1] is more than 45.1 µM; in data set [2] it was more than 35.9 µM; in data set [3], 4.3 µM; in data set [4], more than 45.1 µM; in data set [7] it was more than 45.1 µM; in data set [8], 4.6 µM. The CC50 at 72 h came to 35.9 µM in data set [5] and 45.1 µM in data set [6].
Regarding `CC(C)(C)C1CCc2c(sc3c2c(=O)n(-c2cccc(Cl)c2)c2nncn32)C1` (stereo not given), the half-maximal effective concentration (EC50) in data set [1] was 17.8 µM; in data set [2], more than 15 µM; in data set [3], 2.1 µM; in data set [4], more than 38.3 µM; in data set [7] it was 9.63 µM; in data set [8], 3.8 µM. Also, the results for the CC50 at 72 h in data set [5] and in data set [6] were 15 µM and 38.3 µM, respectively.
With `CC(C)(C)C1CCc2c(sc3c2c(=O)n(-c2ccccc2)c2nnc(N)n32)C1` (stereo not given), the concentration giving a half-maximal response (EC50) is more than 45.9 µM in data set [1]; more than 35.4 µM in data set [2]; 8.2 µM in data set [3]; more than 45.9 µM in data set [4]; more than 45.9 µM in data set [7]; 12.8 µM in data set [8]. In addition, the values for the CC50 at 72 h in data set [5] and in data set [6] were 35.4 µM and 45.9 µM, respectively.
With `O=c1c2c3c(sc2n2cnnc2n1-c1ccccc1)CCCC3`, the EC50 in data set [1], in data set [2], in data set [3], in data set [4], in data set [7] and in data set [8] was more than 100 µM each time. Moreover, the CC50 at 72 h in data set [5] and in data set [6] was more than 100 µM throughout.
In the case of `CC(C)(C)C1CCc2c(sc3c2c(=O)n(-c2ccc(Br)cc2)c2nncn32)C1` (stereo not given), the concentration for a half-maximal effect (EC50) in data set [1] is more than 30.5 µM; in data set [2], more than 11 µM; in data set [3], 2 µM; in data set [4], more than 30.5 µM; in data set [7], 12.6 µM; in data set [8], 2.3 µM. The CC50 at 72 h in data set [5] came to 11 µM; in data set [6] it was 30.5 µM.
As to `Cc1ccc(-c2ccc(-n3c(=O)c4c5c(sc4n4cnnc34)CC(C(C)(C)C)CC5)cc2)cc1` (stereo not given), the 50% effective concentration (EC50) in data set [1] is 55.4 µM; in data set [2], more than 16.9 µM; in data set [3] it was more than 16.9 µM; in data set [4] it was 46.8 µM; in data set [7], 47 µM; in data set [8], more than 16.9 µM. Besides, the CC50 at 72 h is 16.9 µM in data set [5] and more than 100 µM in data set [6].
Consider `CC1(C)CCc2c(sc3c2c(=O)n(-c2ccccc2)c2nncn32)C1`, for which the EC50 in data set [1] is more than 54.8 µM; in data set [2], more than 76.5 µM; in data set [3], more than 76.5 µM; in data set [4], more than 54.8 µM; in data set [7] it was more than 54.8 µM; in data set [8] it was more than 76.5 µM. The values for the CC50 at 72 h in data set [5] and in data set [6] were 76.5 µM and 54.8 µM, respectively.
As for `CC(C)(C)C1CCc2c(sc3c2c(=O)n(-c2ccccc2)c2nnc(S)n32)C1` (stereo not given), the EC50 in data set [1] was more than 45.1 µM; in data set [2] it was 19.4 µM; in data set [3], 10.1 µM; in data set [4], more than 45.1 µM; in data set [7], more than 45.1 µM; in data set [8] it was 9.1 µM. Besides, the results for the 50% cytotoxic concentration (CC50) at 72 h in data set [5] and in data set [6] were 40.1 µM and 45.1 µM, respectively.
For the compound `O=c1c2c3c(sc2n2cnnc2n1-c1ccccc1)CC(c1ccccc1)CC3` (stereo not given), the concentration giving a half-maximal response (EC50) in data set [1] is more than 27.5 µM; in data set [2] it was more than 27.6 µM; in data set [3], 19.4 µM; in data set [4], more than 27.5 µM; in data set [7], more than 27.5 µM; in data set [8], more than 27.6 µM. Further, the half-maximal cytotoxic concentration (CC50) at 72 h was found to be 27.6 µM in data set [5] and 27.5 µM in data set [6].
`CC(C)(C)C1CCc2c(sc3c2c(=O)n(-c2cccc(Br)c2)c2nncn32)C1` (stereo not given): the EC50 in data set [1] is 15.6 µM; in data set [2] it was 20 µM; in data set [3], 3.5 µM; in data set [4], more than 32.9 µM; in data set [7], 13.2 µM; in data set [8], 15.9 µM. Also, the values for the CC50 at 72 h in data set [5] and in data set [6] were 26.3 µM and 32.9 µM, respectively.
